From ChEMBL document CHEMBL2346505, “Pyranoflavones: a group of small-molecule probes for exploring the active site cavities of cytochrome P450 enzymes 1A1, 1A2, and 1B1” (J Med Chem, 2013)

Columns and labels:
Type in all cases: ADME
Cytochrome P450 2B1 = biological target: T1, Cytochrome P450 2B1 (Rattus norvegicus, UniProt P00176); experiment: Inhibition of CYP2B1 (unknown origin)-mediated depentylation of resorufin pentyl ether after 5 mins by spectrofluorimetric analysis
T1 sequence (P00176 whole entry): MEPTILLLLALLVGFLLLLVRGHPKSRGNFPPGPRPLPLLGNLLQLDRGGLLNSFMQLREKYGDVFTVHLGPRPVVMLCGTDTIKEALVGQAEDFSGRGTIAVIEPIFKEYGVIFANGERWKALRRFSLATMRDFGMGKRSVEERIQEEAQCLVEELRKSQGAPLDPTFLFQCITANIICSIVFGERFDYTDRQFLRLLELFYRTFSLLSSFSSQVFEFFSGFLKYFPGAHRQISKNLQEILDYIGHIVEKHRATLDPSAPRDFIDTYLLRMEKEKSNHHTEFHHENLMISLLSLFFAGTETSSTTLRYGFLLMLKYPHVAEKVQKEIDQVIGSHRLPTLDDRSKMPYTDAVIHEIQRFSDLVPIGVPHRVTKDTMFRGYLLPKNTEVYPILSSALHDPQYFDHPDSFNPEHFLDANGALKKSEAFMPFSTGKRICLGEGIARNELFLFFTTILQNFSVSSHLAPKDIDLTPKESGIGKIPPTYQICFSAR
Method in brief: (§1)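 Microsomal P450 (final 5 nM) in 0.1 M potassium phosphate pH 7.6 with MgCl2; resorufin ether or coumarin substrate final 5 μM from DMSO stock; inhibitor added in DMSO, DMSO alone for controls. Reaction started with NADPH regenerating system (NADP+, glucose 6-phosphate, G6P dehydrogenase) at 37 °C; product formation followed fluorimetrically as progress curves.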

Cytochrome P450 2A6 = biological target: T2, Cytochrome P450 2A6 (Homo sapiens, UniProt P11509); experiment: Inhibition of CYP2A6 (unknown origin)-mediated coumarin 7-hydroxylation after 5 mins by spectrofluorimetric analysis; method in brief: as §1
T2 sequence (P11509 whole entry): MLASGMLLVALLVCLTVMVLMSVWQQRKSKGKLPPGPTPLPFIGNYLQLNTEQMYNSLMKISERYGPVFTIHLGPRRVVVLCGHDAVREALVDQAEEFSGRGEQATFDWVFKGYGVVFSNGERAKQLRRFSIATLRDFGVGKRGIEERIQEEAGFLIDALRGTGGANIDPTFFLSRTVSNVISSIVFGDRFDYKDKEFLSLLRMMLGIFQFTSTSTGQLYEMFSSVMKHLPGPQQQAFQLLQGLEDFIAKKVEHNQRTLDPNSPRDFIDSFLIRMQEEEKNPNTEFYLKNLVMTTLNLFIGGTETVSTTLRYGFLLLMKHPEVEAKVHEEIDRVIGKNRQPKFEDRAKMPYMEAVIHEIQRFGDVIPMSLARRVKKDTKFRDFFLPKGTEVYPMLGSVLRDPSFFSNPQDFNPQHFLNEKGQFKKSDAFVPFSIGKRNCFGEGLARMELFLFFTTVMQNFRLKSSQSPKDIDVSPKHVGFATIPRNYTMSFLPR

CYP1A2 / CYP1A1 = experiment: Selectivity ratio of IC50 for CYP1A2 (unknown origin) to IC50 for CYP1A1 (unknown origin); conditions: human; read-out: Ratio IC50
Cytochrome P450 1B1 = biological target: T3, Cytochrome P450 1B1 (Homo sapiens, UniProt Q16678); experiment: Inhibition of CYP1B1 (unknown origin)-mediated deethylation of resorufin ethyl ether after 5 mins by spectrofluorimetric analysis; method in brief: as §1
T3 sequence (Q16678 whole entry): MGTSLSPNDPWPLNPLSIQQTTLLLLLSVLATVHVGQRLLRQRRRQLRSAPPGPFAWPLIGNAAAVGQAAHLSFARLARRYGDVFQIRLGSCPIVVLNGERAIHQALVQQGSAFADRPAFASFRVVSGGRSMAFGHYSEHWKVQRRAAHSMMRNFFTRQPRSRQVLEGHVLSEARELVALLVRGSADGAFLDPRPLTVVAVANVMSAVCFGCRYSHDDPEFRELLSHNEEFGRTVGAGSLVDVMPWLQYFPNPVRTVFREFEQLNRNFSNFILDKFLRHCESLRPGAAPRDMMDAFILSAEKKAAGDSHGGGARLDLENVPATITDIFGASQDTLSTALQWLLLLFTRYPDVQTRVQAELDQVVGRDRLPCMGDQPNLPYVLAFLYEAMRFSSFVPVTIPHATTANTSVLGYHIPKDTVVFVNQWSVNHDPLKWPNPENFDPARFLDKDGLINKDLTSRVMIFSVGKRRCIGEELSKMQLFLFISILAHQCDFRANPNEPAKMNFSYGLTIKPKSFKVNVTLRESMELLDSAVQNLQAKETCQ

Cytochrome P450 1A2 [1] = biological target: T4, Cytochrome P450 1A2 (Homo sapiens, UniProt P05177); experiment: Inhibition of CYP1A2 (unknown origin)-mediated demethylation of resorufin methyl ether after 5 mins by spectrofluorimetric analysis; method in brief: as §1
T4 sequence (P05177 whole entry): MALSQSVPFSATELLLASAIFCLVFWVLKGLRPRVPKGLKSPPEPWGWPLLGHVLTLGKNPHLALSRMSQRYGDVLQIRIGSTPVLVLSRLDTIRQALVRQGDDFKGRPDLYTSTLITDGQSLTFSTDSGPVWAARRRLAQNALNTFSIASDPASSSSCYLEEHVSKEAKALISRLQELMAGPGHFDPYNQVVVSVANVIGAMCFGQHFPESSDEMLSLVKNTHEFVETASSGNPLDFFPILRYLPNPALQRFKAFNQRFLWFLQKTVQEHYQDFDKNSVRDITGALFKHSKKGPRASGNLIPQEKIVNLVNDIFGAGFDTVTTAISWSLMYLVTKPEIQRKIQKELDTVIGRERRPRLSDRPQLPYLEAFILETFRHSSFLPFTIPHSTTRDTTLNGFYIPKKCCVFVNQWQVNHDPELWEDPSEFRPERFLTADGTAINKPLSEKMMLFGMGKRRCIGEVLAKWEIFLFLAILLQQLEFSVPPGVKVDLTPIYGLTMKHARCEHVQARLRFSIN

Cytochrome P450 1A1 [2] = biological target: T5, Cytochrome P450 1A1 (Homo sapiens, UniProt P04798); experiment: Inhibition of CYP1A1 (unknown origin)-mediated deethylation of resorufin ethyl ether after 5 mins by spectrofluorimetric analysis; method in brief: as §1
T5 sequence (P04798 whole entry): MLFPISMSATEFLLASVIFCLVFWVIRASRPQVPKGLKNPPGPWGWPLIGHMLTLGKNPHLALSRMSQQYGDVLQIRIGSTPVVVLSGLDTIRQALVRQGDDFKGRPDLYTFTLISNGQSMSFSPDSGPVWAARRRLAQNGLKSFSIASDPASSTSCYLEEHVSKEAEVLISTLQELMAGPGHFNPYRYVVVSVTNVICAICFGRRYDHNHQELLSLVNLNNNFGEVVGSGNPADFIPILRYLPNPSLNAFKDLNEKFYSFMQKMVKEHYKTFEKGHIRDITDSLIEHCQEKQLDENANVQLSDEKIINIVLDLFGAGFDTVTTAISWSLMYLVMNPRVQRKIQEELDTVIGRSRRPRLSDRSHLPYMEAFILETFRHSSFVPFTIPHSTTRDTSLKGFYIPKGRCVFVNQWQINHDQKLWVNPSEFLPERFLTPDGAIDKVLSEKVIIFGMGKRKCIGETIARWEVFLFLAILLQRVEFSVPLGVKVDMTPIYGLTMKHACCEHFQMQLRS

Cytochrome P450 1A1 [3] = biological target: T5, Cytochrome P450 1A1; experiment: Inhibition of CYP1A1 (unknown origin)-mediated deethylation of resorufin ethyl ether at 0.1 uM after 5 mins by spectrofluorimetric analysis
Method in brief: (§2)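 Fluorimetric dealkylation of resorufin ether (ethyl for 1A1/1B1, methyl for 1A2) by microsomal P450 (final 5 nM), substrate final 5 μM, in 0.1 M potassium phosphate pH 7.6 with MgCl2 at 37 °C. Reaction started with NADPH regenerating system. Test compound at 0.1 μM in DMSO; activity compared with DMSO-only control.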

Cytochrome P450 1A2 [4] = biological target: T4, Cytochrome P450 1A2; experiment: Inhibition of CYP1A2 (unknown origin)-mediated demethylation of resorufin methyl ether at 0.1 uM after 5 mins by spectrofluorimetric analysis; method in brief: as §2
CYP1B1 = biological target: T6, CYP1B1 (Homo sapiens, UniProt Q16678); experiment: Inhibition of CYP1B1 (unknown origin) dealkylation activity at 0.1 uM after 5 mins by spectrofluorimetric analysis relative to control; method in brief: as §2
T6 sequence (Q16678 whole entry): T3 sequence (Q16678 whole entry)

CYP1B1 over CYP1A2 = experiment: Selectivity ratio for CYP1B1 (unknown origin) over CYP1A2 (unknown origin); conditions: human
Method in brief: (§3)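 Ratio of IC50 values from fluorimetric dealkylation assays: resorufin ethyl ether deethylation (1A1, 1B1), resorufin methyl ether demethylation (1A2). Microsomal P450 5 nM final, substrate 5 μM final, 0.1 M potassium phosphate pH 7.6 with MgCl2, NADPH-regenerating system, 37 °C. Inhibitor 0.1–100 μM in DMSO. IC50s from progress curves, three independent experiments.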

CYP1B1 over CYP1A1 = experiment: Selectivity ratio for CYP1B1 (unknown origin) over CYP1A1 (unknown origin); conditions: human; method in brief: as §3
CYP1A2 = biological target: T7, CYP1A2 (Homo sapiens, UniProt P05177); experiment: (§4) Irreversible inhibition of CYP1A2 (unknown origin)-mediated demethylation of resorufin methyl ether after 5 mins by spectrofluorimetric analysis; conditions: human, probe resorufin methyl ether
T7 sequence (P05177 whole entry): T4 sequence (P05177 whole entry)

Cytochrome P450 1A2 [5] = biological target: T4, Cytochrome P450 1A2; experiment: as §4
CYP1A1 = biological target: T8, CYP1A1 (Homo sapiens, UniProt P04798); experiment: (§5) Irreversible inhibition of CYP1A1 (unknown origin)-mediated deethylation of resorufin ethyl ether after 5 mins by spectrofluorimetric analysis; conditions: human, probe resorufin ethyl ether
T8 sequence (P04798 whole entry): T5 sequence (P04798 whole entry)

Cytochrome P450 1A1 [6] = biological target: T5, Cytochrome P450 1A1; experiment: as §5

SMILES	IC50 (Cytochrome P450 2B1) [µM]	IC50 (Cytochrome P450 2A6) [µM]	inhibition (INH) (Cytochrome P450 1B1)	IC50 (Cytochrome P450 1A2 [1]) [nM]	IC50 (Cytochrome P450 1A1 [2]) [nM]	further results
C#CCOc1ccc(-c2cc(=O)c3c(ccc4ccccc43)o2)cc1				600	41	selectivity ratio (CYP1A2 / CYP1A1): 5
O=c1cc(-c2cccc3c2C=CCO3)oc2cccc(O)c12	> 25	> 25	Active			
O=c1cc(-c2ccc3c(c2)OCC=C3)oc2cccc(O)c12	> 25	> 25	Active			
C#CCOc1ccc(-c2cc(=O)c3c(O)cccc3o2)cc1	> 25	> 25	Active	> 20000		inhibition (INH) (Cytochrome P450 1A1 [3]): Not Active; inhibition (INH) (Cytochrome P450 1A2 [4]): Not Active; inhibition at 5 min, 0.1 µM (CYP1B1): 50%; selectivity ratio (CYP1B1 over CYP1A2): > 250; selectivity ratio (CYP1B1 over CYP1A1): 100
O=c1cc(-c2ccccc2)oc2cc3c(c(O)c12)C=CCO3	> 25	> 25	Active			
O=c1cc(-c2ccccc2)oc2cc(O)cc(O)c12 [CHRYSIN]	> 25	> 25	Active			
O=c1cc(-c2ccc3c(c2)C=CCO3)oc2cccc(O)c12	> 25	> 25	Active			
O=c1cc(-c2ccccc2)oc2ccc3c(c12)C=CCO3	> 25	> 25	Active	760	150	selectivity ratio (CYP1A2 / CYP1A1): 5

Further lines, with some results ahead:

IC50 (Cytochrome P450 2B1) [µM]	IC50 (Cytochrome P450 2A6) [µM]	inhibition (INH) (Cytochrome P450 1B1)	IC50 (Cytochrome P450 1A2 [1]) [nM]	IC50 (Cytochrome P450 1A1 [2]) [nM]	SMILES	further results
> 25	> 25	Active	470	54	O=c1cc(-c2ccccc2)oc2ccc3ccccc3c12 [BETA-NAPHTHOFLAVONE]	selectivity ratio (CYP1A2 / CYP1A1): 5
> 25	> 25	Active		270	O=c1cc(-c2ccccc2)oc2c3c(ccc12)OCC=C3	
6.62	> 25	Active			O=c1cc(-c2ccc3c(c2)C=CCO3)oc2ccccc12	
> 25	> 25	Active	1130	320	O=c1cc(-c2ccccc2)oc2ccc3c(c12)OCC=C3	selectivity ratio (CYP1A2 / CYP1A1): 3.5
> 25	> 25	Active	89	350	C#CCOc1cc(O)c2c(=O)cc(-c3ccccc3)oc2c1	
> 25	> 25	Active		110	O=c1cc(-c2ccccc2)oc2c3c(cc(O)c12)OCC=C3	
13	> 25	Active		43	O=c1cc(-c2ccccc2)oc2c1ccc1ccccc12 [ALPHA-NAPHTHOFLAVONE]	
7.12	> 25	Active			O=c1cc(-c2cccc3c2C=CCO3)oc2ccccc12 [2'H,4H-[2,5'-BICHROMEN]-4-ONE]	
6.29	> 25	Active			O=c1cc(-c2cccc3c2OCC=C3)oc2ccccc12 [2'H,4H-[2,8'-BICHROMEN]-4-ONE]	
4.08	> 25	Active			C#CCOc1cccc(-c2cc(=O)c3c(O)cccc3o2)c1	kinact at 5 min (CYP1A2): 0.000367 s⁻¹; Ki (Cytochrome P450 1A2 [5]): 71 nM; kinact at 5 min (CYP1A1): 0.00317 s⁻¹; Ki (Cytochrome P450 1A1 [6]): 130 nM
